Only some compounds are listed: those with a hit (about 12% of all), similar ones and a draw of the others.
CHOP inh: CHOP inhibition in unfolded protein response. inhibition, % at 10 µM. hit rate 3.8% among 220,000. CHO-K1 CHOP-promoter luciferase, tunicamycin-induced, 15-18 h;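 active = compounds that reduced the stress-induced luciferase reporter signal by more than about 70% of percent inhibition, limit read from the data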;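 note: 0% = tunicamycin plus vehicle and 100% = wells without tunicamycin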
Lmaj promast: reduces viability of Leishmania major promastigotes; resazurin fluorescence viability; AID 1063; hit rate 9% among 200,000; inhibition, % at 10 µM; in the data active = inhibition above about 50%;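 note: promastigotes grown with compound for 44 hours at 28 °C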
Autophagy mod: modulators of autophagy | MEF GFP-LC3 puncta imaging; test concentration mostly 10 µM | calls only at 10 µM (by protocol) | hit rate 0.98% among 190,000 | AID 463193;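 active = percentage of spot-positive cells more than 3 SD above its plate mean, without a fluorescence outlier flag or 80% toxicity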;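 note: spot-positive cell cutoff set from DMSO-treated cells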
bCat nuc transl: beta-catenin nuclear translocation modulation. HeLa beta-catenin nuclear translocation, immunofluorescence imaging. hit rate 0.3% among 190,000. nuclear translocation activity, % at 5 µM. AID 1665;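 active = nuclear translocation activity above 50% at 5 µM, with a well cell count of 50 or more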;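 note: per-cell ratio of nuclear to cytoplasmic median beta-catenin stain intensity; plate controls were DMSO negative control for no effect and GSK-3 inhibitor IX positive control for full effect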
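Test system: human HeLa cell line; Doses: 5 µM primary, 0.02–20 µM confirmation; Incubation: 24 h compound exposure, 37°C; Detection: beta-catenin immunofluorescence imaging with DAPI; Read-out: beta-catenin nuclear/cytoplasmic ratio, % activation.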
MT stabilize HCS: microtubule stabilizers in HeLa cells; % tubulin-high responders, % at 10 µM; hit rate 0.83% among 200,000; HeLa tubulin immunostaining HCS, 24 h; share of cells brighter than vehicle mean+2SD;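 active = plate Z-score above 3 for both tubulin-high and condensed-nucleus cell shares, with cell loss under 80%, at 10 µM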;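 note: anti alpha tubulin signal scored within the nucleus-defined area of each cell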
Dynein transport: dynein cargo transport inhibition. z-score, hits read low. 3617.4 mouse cells, GR-EGFP nuclear translocation imaging; test concentration mostly 20 µM; stimulated with dexamethasone, 1 µM; hits give low values. hit rate 0.47% among 220,000. AID 1381;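 active = plate z-score of nuclear minus cytoplasmic receptor signal below a set negative limit, without overly bright fluorescence or cell loss, cut at about -3.5 in these data, passing the limit was not always enough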;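 note: z-score of nuclear minus cytoplasmic ring GR-EGFP intensity difference per well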
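medium = tetracycline-free induction medium containing charcoal-stripped FBS | also added = 1.0 µM final dexamethasone stimulus | schedule = 48 h induction, 1 h compound, 30 min dex at 37 °C | technique = fixed, Hoechst-stained cells imaged at 10x for EGFP | measure = GR-EGFP nuclear translocation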
* = called active by the depositor; i = inactive; / = not tested or not shown; + = active, no number.

SMILES | CHOP inh | Lmaj promast | Autophagy mod | bCat nuc transl | MT stabilize HCS | Dynein transport
CCN1CCN(C(=O)c2cc3c(-c4ccc(Cl)cc4)nn(C)c3s2)CC1 | 11 | 52* | i | 2 | 1 | -0.21
Cc1nc(-c2cccc(Br)c2)ccc1C(=O)O | 6 | -13 | i | -1 | 5 | 0.2
Cc1cnc(C(=O)Nc2cccc(S(=O)(=O)N(C)C)c2)cn1 | 2 | -7 | i | 1 | 5 | -0.13
COc1cc(NC(=S)NCCN2CCOCC2)cc(OC)c1 | 2 | -5 | + | -1 | 5 | 2.2
CC(=O)c1cccc(Nc2cc(C)nc3c(C)cc(C)cc23)c1 | 0 | 100* | i | -3 | 2 | 0.21
S=C(Nc1ccccc1Cl)N1CCOCC1 | 1 | -8 | i | -1 | 6 | -0.29
COc1cccc(CN(Cc2cccnc2)S(=O)(=O)c2ccc(-n3cnnn3)c(C)c2)c1OC | 29 | 98* | i | 0 | 6 | -0.26
O=C(N/N=C\c1ccc(-c2ccccc2[N+](=O)[O-])o1)C1COc2cc3ccccc3cc2O1 (stereo not given) | 42 | 96* | i | 2 | 2 | -0.51
CCOC(=O)c1ccc(Oc2nc(OC)cc(OC)n2)cc1 | 4 | 2 | i | 0 | 6 | 1
O=C(C1CC1)N1CCC(C(O)(c2ccccc2)c2ccccc2)CC1 | 6 | 95* | i | -7 | 1 | -0.73
Cc1ccc(-n2c3nc(=O)[nH]c(=O)c-3cc3cc([N+](=O)[O-])ccc32)cc1 | 30 | 95* | i | 4 | 12 | -2
CC(OC(=O)c1ccc2c(=O)n3c(nc2c1)CCCCC3)C(=O)Nc1ccc(Cl)cn1 (stereo not given) | 60 | -4 | i | 1 | 5 | -0.66
CC1=CC(=O)N(c2ccc(C)cc2)C1c1ccc(Cl)cc1 (stereo not given) | 13 | 61* | i | -6 | 2 | -0.82
O=C(Nc1ccc(F)cc1)Nc1cc(OCC(F)(F)F)cc(OCC(F)(F)F)c1 | 102* | 99* | i | 3 | 4 | 0.27
CCC1CCCCN1c1ccc([N+](=O)[O-])cc1/C=N/NC(=O)Cn1c2ccccc2c(=O)c2ccccc21 (stereo not given) | 43 | 51* | i | -5 | 2 | -0.058
O=c1[nH]c2ccccc2c2nc(-c3cccc(S(=O)(=O)N4CCCC4)c3)nn12 | 7 | / | / | 5 | / | 0.42
C/C(=N\NC(=O)CNc1cccc(Cl)c1C)C1CC1 | -2 | -5 | i | 0 | 1 | -1
CN(Cc1ccc(-n2cccn2)cc1)C(=O)c1cnn2c1NC(c1ccco1)CC2C(F)(F)F (stereo not given) | 76* | 33 | i | 1 | 3 | 0.57
CCCCc1nnc(NC(=O)COc2ccc3c(C)cc(=O)oc3c2)s1 | 8 | / | / | 1 | / | 0.85
COC(=O)c1ccc(N2CCN(S(=O)(=O)c3ccc(C)cc3)CC2)c([N+](=O)[O-])c1 | 75* | -4 | i | -4 | 2 | /
COc1ccc(-c2cc(C3CCN(Cc4ccc([N+](=O)[O-])cc4)CC3)[nH]n2)cc1 | 36 | 56* | i | 1 | 2 | -0.49
C=CCc1cc(Cl)ccc1OCCOCCNCCOC | 26 | 99* | i | 1 | 1 | -0.59
Brc1ccc(OCCOCCN2CCOCC2)cc1 | -4 | 90* | i | -6 | 5 | 0.21
O=C(Cc1cccc2ccccc12)NCCOc1ccccc1F | 19 | -1 | i | -2 | 2 | -0.29
Fc1cccc(Cc2noc(CN3CCCN(C4Cc5ccccc5C4)CC3)n2)c1 | 8 | 88* | i | 1 | 1 | -1.1
SMILES | CHOP inh | Lmaj promast | Autophagy mod | bCat nuc transl | MT stabilize HCS | Dynein transport
Cc1ccc(S(=O)(=O)NCCCNC(=O)N2CCOCC2)cc1 | -18 | -3 | + | -1 | 4 | 1.6
C/C(=N\NC(=O)c1cccc(Cl)c1)C1C(=O)c2ccccc2C1=O | 2 | 97* | i | 2 | 3 | -0.89
Cc1[nH][nH]c(=O)c1C(c1ccc(O)c([N+](=O)[O-])c1)c1c(C)[nH][nH]c1=O | 7 | 1 | i | -3 | 5 | -0.33
CN(c1ccc(C(=O)N2CCN(Cc3ccc4c(c3)OCO4)CC2)cc1)S(=O)(=O)c1ccccc1 | 28 | 96* | i | 0 | 2 | -0.8
CCOC(=O)N1CCC(N2CCN(CCC(C)C)C(CCO)C2)CC1 (stereo not given) | 5 | 21 | i | 3 | 3 | -0.22
COc1ccc(C(=O)c2ccc(OC)c(OC)c2)cc1OC | 13 | 5 | i | / | 4 | -0.33
CN(C)/N=C/c1ccc(Sc2ccc([N+](=O)[O-])cc2[N+](=O)[O-])o1 | -90 | -4 | i | / | 4 | -0.063
O=C(CN1CCN(c2ccccn2)CC1)Nc1cc(C(F)(F)F)ccc1Cl | 60 | -6 | i | -3 | 1 | -0.041
CCOC(=O)Cn1nc(C)cc1NC(=O)c1cccnc1 | 26 | -1 | i | 1 | 2 | 0.96
CCOC(=O)N1c2ccccc2Sc2ccccc21 | 16 | 15 | i | 1 | 5 | 1
Cc1cccc(-c2cc3nc(-c4ccccc4)cc(N4CCC5(CC4)OCCO5)n3n2)c1 | 7 | 47 | i | -1 | 3 | -0.074
CC(=O)c1cc(C(=O)N2CCCC(CCC(=O)N(C)CCc3ccccn3)C2)cs1 (stereo not given) | 9 | 12 | i | -2 | 2 | -0.54
O=C(NC(Cc1ccccc1)C(=O)O)/C(=C/c1ccc([N+](=O)[O-])cc1)NC(=O)c1ccccc1Br (stereo not given) | -11 | -2 | i | 0 | 3 | 0.23
O=C(CCl)Nc1cccc(S(=O)(=O)NC2=NCCC2)c1 | -89 | / | / | 10 | / | -0.81
O=C1Oc2ccccc2C(=O)/C1=C\N1CCN(c2ccccc2)CC1 | 3 | 1 | i | -1 | 6 | -1
Cc1nn(C(C)C(=O)N/N=C/c2ccc(N(C)C)cc2)c(C)c1[N+](=O)[O-] (stereo not given) | -1 | / | / | 0 | / | 0.93
Cc1cc2c(N=NC(=O)CCc3ccccc3)c(O)[nH]c2cc1Br | 83* | -10 | i | 1 | 6 | 1.6
Cc1nn(Cc2ccc([N+](=O)[O-])cc2)c(=O)n1-c1cccc(Cl)c1 | 15 | -8 | i | -1 | 1 | -0.8
CCC(C)NC(=O)CNC(=S)N(Cc1ccccc1F)C1CCCCC1 (stereo not given) | 31 | 12 | i | -5 | 4 | -0.36
Cc1cnc(C(=O)Nc2cccc3cccnc23)cn1 | / | 97* | i | 2 | 2 | -0.95
O=C(CSc1nc(C2CC2)nc2ccccc12)N1CCc2ccccc2C1 | 74* | 30 | i | -2 | 4 | -0.62
CCCn1c(SCc2ccc(Cl)cc2)nc2c1c(=O)[nH]c(=O)n2C | 82* | 20 | i | -3 | 6 | -0.24
CCOc1cc(/C=N\NC(=O)c2ccc(NC(=O)C(C)(C)C)cc2)ccc1OC(=O)c1cccc(C)c1 | 34 | 23 | i | -1 | 2 | 0.4

Compound activity: PubChem BioAssay, several laboratories
